Assay outcomes: PubChem, several laboratories
MLLE-PAM2 inh: inhibitors of PABP1 MLLE–PAM2 peptide binding, primary screen, biochemical, fluorescence polarization, FITC-PAM2, GST-MLLE. Polyadenylate-binding protein 1 (Homo sapiens), P11940. inhibition, % at 20 µM. 0.36% of 360,000 active. AID 588489, 2011; in the data active = inhibition above about 35%, passing the limit was not always enough;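 note: plate controls were DMSO wells with GST-MLLE for no effect and wells lacking GST-MLLE protein for full effect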
Target sequence (P11940 whole entry, looked up): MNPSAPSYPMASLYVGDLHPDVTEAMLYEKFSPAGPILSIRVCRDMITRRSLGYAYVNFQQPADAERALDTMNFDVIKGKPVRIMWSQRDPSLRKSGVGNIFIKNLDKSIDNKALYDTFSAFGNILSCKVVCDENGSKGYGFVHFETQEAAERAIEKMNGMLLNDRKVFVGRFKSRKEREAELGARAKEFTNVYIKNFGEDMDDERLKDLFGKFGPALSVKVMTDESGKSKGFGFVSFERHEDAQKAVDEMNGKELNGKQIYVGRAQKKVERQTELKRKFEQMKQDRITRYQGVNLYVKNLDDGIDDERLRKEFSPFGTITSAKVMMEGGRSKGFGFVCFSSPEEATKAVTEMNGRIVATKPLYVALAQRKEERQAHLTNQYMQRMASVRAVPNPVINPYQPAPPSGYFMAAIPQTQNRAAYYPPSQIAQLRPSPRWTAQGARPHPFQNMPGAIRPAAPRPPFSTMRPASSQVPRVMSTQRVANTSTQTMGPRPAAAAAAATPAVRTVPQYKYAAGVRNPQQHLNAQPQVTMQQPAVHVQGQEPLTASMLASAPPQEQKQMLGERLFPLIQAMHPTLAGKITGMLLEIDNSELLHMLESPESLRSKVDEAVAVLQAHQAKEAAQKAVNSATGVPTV
PABP polyA inh: PABP poly(A) RNA binding inhibitors, primary screen, biochemical, fluorescence polarization, uHTS; calls only at 35 µM; 1% of 290,000 active; AID 2014, 2009; call rule not given here;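 note: calls also rest on retests at 20 µM and on dose response follow-up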
eIF4H inh: human eIF4H binding inhibitors, primary screen, translation initiation inhibitor project, biochemical, uHTS, fluorescence polarization. Eukaryotic translation initiation factor 4H (Homo sapiens), Q15056. eIF4H fluorescence polarization binding assay. inhibition, % at 35 µM. 0.94% of 290,000 active. AID 2012, 2009; call rule not given here;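 note: calls also rest on retests at 20 µM and on dose response follow-up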
RBBP9 inhibitor: human RBBP9 inhibitors, primary screen, biochemical, fluorescence polarization, FP-Rh probe, HTS; inhibition, % at 7.94 µM; 0.2% of 220,000 active; Serine hydrolase RBBP9 (Homo sapiens), O75884; recombinant RBBP9;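 active = inhibition above the campaign mean of all tested compounds plus 3 SD, cut at about 14% in these data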;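 note: plate controls were DMSO wells with RBBP9 for no effect and wells lacking RBBP9 protein for full effect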
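Test system: recombinant human RBBP9; Timing: 30 min then 45 min, 25 °C; Detection: fluorescence polarization; Control set: RBBP9 with DMSO as uninhibited control, no-protein wells as full inhibition; Compound dosing: one concentration, 7.94 µM nominal, 0.794% DMSO; Probe or stimulus: FP-Rh activity-based probe, 375 nM before mixing.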
TCR-CD3 inh: inhibitors of human TCR-CD3 interaction, primary screen, biochemical, fluorescence, TAMRA-labeled TCR probe; T-cell receptor (TCR); inhibition, % at 9.4 µM; 0.37% of 360,000 active; AID 651800, 2012;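 note: recombinant mutant TCR 2C K166C tagged with TAMRA read by polarization; 0% = receptor in buffer alone and 100% = receptor with positive control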
BSA TAMRA ctr: compounds interfering with TAMRA-BSA probe, counter-screen for TCR-CD3 interaction inhibitor project, biochemical, fluorescence, TAMRA-labeled BSA | shares compounds with TCR-CD3 inh | TAMRA-labeled BSA probe fluorescence counterscreen | inhibition, % at 9.4 µM | 10% of 1,200 active | AID 652035, 2013; in the data active = inhibition above about 23%;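 note: 0% = buffer low control and 100% = reference high control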
TCR-CD3 inh conf: TCR-CD3 interaction inhibitors, retest, confirmation, biochemical, fluorescence, TAMRA-labeled TCR probe. shares compounds with TCR-CD3 inh. TAMRA-labeled TCR probe fluorescence binding assay. inhibition, % at 9.4 µM. 48% of 1,200 active. AID 652036, 2013
An asterisk follows results filed as active; i = inactive; ? = inconclusive; · = no result given; + = active, no number. Sampled rows, rich in hits. Any-hit rate of the full collection: about 1.6%. Cut-off read from the data, not from the text of the source, unless noted: active = inhibition above about 19%; inactive = the rest.

SMILES	MLLE-PAM2 inh	PABP polyA inh	eIF4H inh	RBBP9 inhibitor	TCR-CD3 inh	BSA TAMRA ctr	TCR-CD3 inh conf
COCCCNC(=S)N/N=C/c1ccc(O)cc1O	26	i	11	-8	20*	-16	-5
C/C(=N\NC(=O)CCc1ccccc1)C1C(=O)c2ccccc2C1=O	11	i	14	-7	19*	-6	5
C[C@@H]1COc2cccc(NCCCN3CCOCC3)c2S(=O)(=O)N1	·	·	·	·	8	·	·
Cc1ccc(C2/C(=C(/O)c3ccccc3)C(=O)C(=O)N2CCN2CCOCC2)o1 (stereo not given)	4	i	11	-7	8	·	·
Cc1[nH]nc2c1C(c1ccco1)C(C#N)=C(N)O2 (stereo not given)	13	i	7	-11	-4	·	·
Oc1ccc(C=NNC(=S)Nc2ccc(F)cc2)c(O)c1	28	·	·	·	20*	-15	9
CN1CCN(C(c2ccc(C(F)(F)F)cc2)c2cc(Cl)c3cccnc3c2O)CC1 (stereo not given)	·	i	3	·	-2	·	·
O=C(N/N=C/c1cc([N+](=O)[O-])ccc1O)c1cccc(N2CCCC2=O)c1	0	i	14	·	46*	-10	37*
Cc1cc(N2CCN(CC(C)(C)O)C[C@@H]2C)ccc1N1CCN(Cc2ccccc2)[C@H](C)C1	·	·	·	·	10	·	·
COc1cccc(OC)c1C(=O)NC(=S)Nc1cc(-c2nc3ccccc3[nH]2)ccc1Cl	16	i	+	-54	60*	19	18
CC(=O)NNC(=O)c1sc(=S)n2c1[nH]c(=O)c1sccc12	34	+	54*	-1	29*	-2	9
Cc1cc(/C=N/NC(N)=S)c(O)c(/C=N/NC(N)=S)c1	112	?	?	6	25*	1	15
CC1CCN(C(=O)c2ncn3c2C(=O)N[C@H](C)C3)CC1	·	·	·	·	0	·	·
COc1cc(C(=O)OCC(=O)N2CCCC2=O)cc(OC)c1C	-16	·	·	·	43*	5	3
Cc1ccccc1C(=O)NNC(=S)NC(=O)c1cccnc1	17	i	-2	-5	26*	-3	20*
Cc1cc2cc(CNS(=O)(=O)c3ccccc3)ccc2n1C	37	i	18	-8	50*	7	19
Cn1cc(C(=O)N/N=C/c2c(O)ccc3ccccc23)ccc1=O	-21	i	1	11	38*	-22	24*
NC(=O)CC(NC(=O)c1ccccc1)c1ccc(NCCCN2CCCC2=O)c([N+](=O)[O-])c1 (stereo not given)	-7	i	25	·	7	·	·
CC(=O)Nc1ccc2c3c(cccc13)C(=O)N(c1ccccc1)C2=O	13	i	-4	-6	3	·	·
Cc1cc(C)n2cc(CSc3nnc(SCc4cn5c(C)cc(C)nc5n4)s3)nc2n1	·	i	-9	0	·	·	·
O=C(N/N=C/c1ccoc1)c1ccccc1O	-3	i	13	·	25*	-19	15
O=C(NCC(=O)N(CC1CCCO1)C(C(=O)NC1CCCCC1)c1ccccc1)c1cccs1 (stereo not given)	6	i	-14	-2	29*	4	2
O=c1cc(-c2ccc(O)c(O)c2)oc2c1ccc1ccccc12	9	·	·	·	40*	-5	75*
Cc1nc(S/C(=C/c2ccc(-c3ccc(C(=O)O)cc3)o2)C(=O)O)n[nH]1	-18	+	75	-8	68*	-7	51*
COc1cc2c(c(OC)c1OC)[C@@]1(c3ccccc3)CCCC[C@H]1[C@@H]2NC(=O)C(F)(F)F	·	·	·	·	5	·	·
O=c1c(CO)cc(CO)cc(CO)c1O	1	i	36	-9	31*	-1	22*
COc1ccc(C(=O)NNC(=O)c2cc3ccccc3cc2O)cc1	-7	·	·	·	32*	-11	24*
